In ChEMBL document CHEMBL3272245, “Potent reversible anticholinesterase agents. Bis- and mono-N-substituted benzoquinolinium halides” (J Med Chem, 1977):

Legend:
Butyrylcholinesterase [1] = biological target: T1, Butyrylcholinesterase (Equus caballus, UniProt Q9N1N9); assay: Reversible mixed-type inhibition of horse serum butyrylcholinesterase using acetylcholine bromide as substrate by Lineweaver-Burk plot analysis
Acetylcholinesterase [2] = biological target: T2, Acetylcholinesterase (Electrophorus electricus, UniProt O42275); assay: Reversible mixed-type inhibition of electric eel acetylcholinesterase using acetylcholine bromide as substrate by Lineweaver-Burk plot analysis
Acetylcholinesterase [3] = biological target: T2, Acetylcholinesterase; assay: Reversible mixed-type inhibition of electric eel acetylcholinesterase using acetylcholine bromide as substrate assessed as free enzyme-inhibitor complex by Lineweaver-Burk plot analysis
Butyrylcholinesterase [4] = biological target: T1, Butyrylcholinesterase; assay: Reversible mixed-type inhibition of horse serum butyrylcholinesterase using acetylcholine bromide as substrate assessed as free enzyme-inhibitor complex by Lineweaver-Burk plot analysis
Acetylcholinesterase [5] = biological target: T2, Acetylcholinesterase; assay: Mixed-type inhibition of electric eel acetylcholinesterase using acetylcholine bromide as substrate assessed as free enzyme-inhibitor complex by Lineweaver-Burk plot analysis
Acetylcholinesterase [6] = biological target: T2, Acetylcholinesterase; assay: Mixed-type inhibition of electric eel acetylcholinesterase using acetylcholine bromide as substrate by Lineweaver-Burk plot analysis
Butyrylcholinesterase [7] = biological target: T1, Butyrylcholinesterase; assay: Mixed-type inhibition of horse serum butyrylcholinesterase using acetylcholine bromide as substrate assessed as free enzyme-inhibitor complex by Lineweaver-Burk plot analysis
Butyrylcholinesterase [8] = biological target: T1, Butyrylcholinesterase; assay: Mixed-type inhibition of horse serum butyrylcholinesterase using acetylcholine bromide as substrate by Lineweaver-Burk plot analysis
Butyrylcholinesterase [9] = biological target: T1, Butyrylcholinesterase; assay: Reversible competitive inhibition of horse serum butyrylcholinesterase using acetylcholine bromide as substrate assessed as free enzyme-inhibitor complex by Lineweaver-Burk plot analysis
Acetylcholinesterase [10] = biological target: T2, Acetylcholinesterase; assay: Reversible competitive inhibition of electric eel acetylcholinesterase using acetylcholine bromide as substrate assessed as free enzyme-inhibitor complex by Lineweaver-Burk plot analysis
Acetylcholinesterase [11] = biological target: T2, Acetylcholinesterase; assay: Mixed-type inhibition of electric eel acetylcholinesterase using acetylcholine bromide as substrate assessed as […] by Lineweaver-Burk plot analysis
In short: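 Electric eel electric-organ acetylcholinesterase (0.1 unit per 10 mL reaction) added to five inhibitor concentrations each mixed with acetylcholine bromide, e.g. 0.1, 0.15, 0.25, 0.4, 0.8 mM final. Initial hydrolysis rates over 4 min at 25 °C by pH-stat titration. Lineweaver-Burk analysis; Km from inhibitor-free runs.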

T2 sequence (O42275 whole entry): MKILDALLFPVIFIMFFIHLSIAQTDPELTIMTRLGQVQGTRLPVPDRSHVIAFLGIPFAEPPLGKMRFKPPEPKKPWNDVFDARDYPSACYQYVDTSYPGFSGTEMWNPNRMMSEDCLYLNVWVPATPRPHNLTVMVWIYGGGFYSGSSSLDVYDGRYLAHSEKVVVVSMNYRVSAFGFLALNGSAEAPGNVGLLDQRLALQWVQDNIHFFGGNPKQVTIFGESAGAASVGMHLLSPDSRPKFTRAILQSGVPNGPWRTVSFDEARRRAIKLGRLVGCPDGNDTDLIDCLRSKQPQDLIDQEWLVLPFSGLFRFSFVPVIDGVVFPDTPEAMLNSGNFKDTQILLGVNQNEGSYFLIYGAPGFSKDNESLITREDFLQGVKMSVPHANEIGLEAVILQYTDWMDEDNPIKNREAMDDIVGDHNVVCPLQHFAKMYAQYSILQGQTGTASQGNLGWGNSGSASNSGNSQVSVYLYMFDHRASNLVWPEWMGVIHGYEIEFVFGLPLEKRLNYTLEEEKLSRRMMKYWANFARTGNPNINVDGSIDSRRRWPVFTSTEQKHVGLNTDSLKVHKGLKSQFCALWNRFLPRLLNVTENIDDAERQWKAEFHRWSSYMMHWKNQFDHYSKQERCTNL
T1 sequence (Q9N1N9 whole entry): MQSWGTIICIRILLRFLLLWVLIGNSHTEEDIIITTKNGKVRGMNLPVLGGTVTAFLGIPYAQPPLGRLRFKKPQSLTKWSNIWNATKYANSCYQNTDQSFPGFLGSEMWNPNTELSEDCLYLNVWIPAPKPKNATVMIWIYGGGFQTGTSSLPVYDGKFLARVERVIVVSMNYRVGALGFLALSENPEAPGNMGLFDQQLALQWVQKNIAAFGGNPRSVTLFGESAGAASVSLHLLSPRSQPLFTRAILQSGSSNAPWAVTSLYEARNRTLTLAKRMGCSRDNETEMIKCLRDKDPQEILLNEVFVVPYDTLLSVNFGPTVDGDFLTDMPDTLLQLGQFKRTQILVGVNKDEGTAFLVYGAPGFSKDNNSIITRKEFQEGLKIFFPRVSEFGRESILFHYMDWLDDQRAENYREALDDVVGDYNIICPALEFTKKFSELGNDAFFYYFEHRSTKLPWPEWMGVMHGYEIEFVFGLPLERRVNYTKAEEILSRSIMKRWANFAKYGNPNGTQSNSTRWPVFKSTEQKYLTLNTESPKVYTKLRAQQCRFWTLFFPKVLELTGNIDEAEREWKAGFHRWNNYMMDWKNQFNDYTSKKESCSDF

| SMILES | Ki (Butyrylcholinesterase [1]) [µM] | Ki (Acetylcholinesterase [2]) [µM] | Ki (Acetylcholinesterase [3]) [µM] | Ki (Butyrylcholinesterase [4]) [µM] | also measured |
| --- | --- | --- | --- | --- | --- |
| c1ccc2c(c1)cc1ccccc1[n+]2CCCCCC[n+]1c2ccccc2cc2ccccc21 | 0.024 | 0.0021 | 0.0021 | 0.0073 | – |
| C[N+](C)(CCCCCC[N+](C)(C)Cc1ccc(-c2ccccc2)cc1)Cc1ccc(-c2ccccc2)cc1 | – | – | – | – | Ki (Acetylcholinesterase [5]): 39 µM; Ki (Acetylcholinesterase [6]): 120 µM; Ki (Butyrylcholinesterase [7]): 1.5 µM; Ki (Butyrylcholinesterase [8]): 7.9 µM |
| CC(=O)OCC[n+]1ccccc1 | – | – | 320 | 120 | Ki (Acetylcholinesterase [5]): 320 µM; Ki (Butyrylcholinesterase [7]): 120 µM; Ki (Butyrylcholinesterase [9]): 0.011 µM; Ki (Acetylcholinesterase [10]): 0.021 µM |
| CC(=O)OCC[n+]1cccc2c3ccccc3ccc21 | – | – | – | – | Ki (Butyrylcholinesterase [9]): 0.82 µM; Ki (Acetylcholinesterase [10]): 0.95 µM |
| C[n+]1cc2ccccc2c2ccccc21 | 6.4 | 25.5 | 5.6 | 1.1 | – |
| c1ccc(C[n+]2cc3ccccc3c3ccccc32)cc1 | 0.26 | 0.95 | 0.25 | 0.061 | – |
| C[N+](C)(CCCCCC[N+](C)(C)C1c2ccccc2-c2ccccc21)C1c2ccccc2-c2ccccc21 [HEXAFLUORENIUM BROMIDE] | 0.89 | 1.3 | 1.3 | 0.34 | – |
| c1ccc2c(c1)c[n+](CCCCCC[n+]1cc3ccccc3c3ccccc31)c1ccccc21 | 0.091 | 0.0066 | 0.0066 | 0.027 | – |
| O=C(O)C[n+]1cc2ccccc2c2ccccc21 | 86 | 72.4 | 12 | 41 | – |
| c1ccc(CC[n+]2cccc3c4ccccc4ccc32)cc1 | 4.9 | 18.5 | 1.8 | 0.92 | – |
| c1ccc2c(c1)c[n+](Cc1ccc(C[n+]3cc4ccccc4c4ccccc43)cc1)c1ccccc21 | 0.23 | 0.71 | 0.18 | 0.057 | – |
| OCC[n+]1c2ccccc2cc2ccccc21 | 7.2 | 9.6 | 2.9 | 1.3 | – |
| OCC[n+]1cc2ccccc2c2ccccc21 | 98.4 | 45 | 31 | 37 | – |
| CCCCCC[n+]1cc2ccccc2c2ccccc21 | 0.9 | 1.8 | 0.53 | 0.12 | – |
| CCC[n+]1cc2ccccc2c2ccccc21 | 7.5 | 13.6 | 3.2 | 1.3 | – |
| CC(C)[n+]1cc2ccccc2c2ccccc21 | 4.8 | 97 | 22 | 1.5 | – |
| c1ccc(C[n+]2cccc3c4ccccc4ccc32)cc1 | 5.6 | 37.4 | 9.3 | 0.86 | – |
| C[n+]1cccc2c3ccccc3ccc21 | 34 | 25.4 | 8.9 | 5.4 | – |
| OCC[n+]1cccc2ccc3ccccc3c21 | 410 | 360 | 150 | 110 | – |
| OCC[n+]1cccc2c3ccccc3ccc21 | 210 | 160 | 83 | 79 | – |
| CC(=O)OCC[n+]1c2ccccc2cc2ccccc21 | – | – | – | – | Ki (Butyrylcholinesterase [9]): 0.011 µM; Ki (Acetylcholinesterase [10]): 0.021 µM |
| C[n+]1c2ccccc2cc2ccccc21 | 1.7 | 2.8 | 0.5 | 0.24 | – |
| C[n+]1cccc2ccc3ccccc3c21 | 230 | 140 | 18 | 32 | – |
| CC(=O)OCC[n+]1cc2ccccc2c2ccccc21 | – | – | – | – | Ki (Butyrylcholinesterase [9]): 0.12 µM; Ki (Acetylcholinesterase [10]): 0.38 µM |
| c1ccc2c(c1)ccc1c2ccc[n+]1CCCCCC[n+]1cccc2c3ccccc3ccc21 | 1.5 | 0.072 | 0.01 | 0.36 | – |
| c1ccc(CC[n+]2cc3ccccc3c3ccccc32)cc1 | 0.31 | 0.78 | 0.28 | 0.054 | – |
| c1cc[n+](CCCCCC[n+]2ccccc2)cc1 | – | – | – | – | Ki (Butyrylcholinesterase [7]): 120 µM; Ki (Acetylcholinesterase [11]): 16000 µM; Ki (Butyrylcholinesterase [8]): 620 µM |
